ChEMBL document CHEMBL1135643, “Synthesis and biological activity of strongly fluorescent tricyclic analogues of acyclovir and ganciclovir” (2002)
Converted amounts (≈) assume the structure as drawn.

Legend:
Assay type in all cases: functional
[1] = Minimum cytotoxic concentration in E6SM fibroblast cells; conditions: Homo sapiens, read-out: Min cytotoxic concentration
[2] = Minimum inhibitory concentration against Herpes simplex Virus-1(F); conditions: Human alphaherpesvirus 1
How it was run: (§1)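 Confluent E6SM fibroblast monolayers were infected with 100 CCID50 of virus (1 CCID50 infects 50% of inoculated cultures). After 1 h adsorption, residual virus was removed and cultures were incubated with 2- to 5-fold serial dilutions of compound. Inhibition of virus-induced cytopathicity was scored once the virus-infected controls reached full CPE (day 3 post-infection).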

[3] = Minimum inhibitory concentration against Herpes simplex Virus-1(KOS); conditions: Human alphaherpesvirus 1; how it was run: as §1
[4] = Minimum inhibitory concentration against Herpes simplex Virus-1 (KOS) (ACV); conditions: Human alphaherpesvirus 1; how it was run: as §1
[5] = Minimum inhibitory concentration against Herpes simplex Virus-1 (McIntyre); conditions: Human alphaherpesvirus 1; how it was run: as §1
[6] = Minimum inhibitory concentration against Herpes simplex Virus-2(196); conditions: Human alphaherpesvirus 2; how it was run: as §1
[7] = Minimum inhibitory concentration against Herpes simplex Virus-2(G); how it was run: as §1
[8] = Minimum inhibitory concentration against Herpes simplex Virus-2(Lyons); conditions: Human alphaherpesvirus 2; how it was run: as §1

Row | Structure (SMILES) | MCC [1] [µM] | MIC [2] [µM] | MIC [3] [µM] | MIC [4] [µM] | MIC [5] [µM] | MIC [6] [µM] | MIC ([7]; Human alphaherpesvirus 2) [µM] | MIC [8] [µM] | MIC ([7]; Human alphaherpesvirus 1) [µM]
1 | O=C(Oc1ccccc1)Oc1ccc(-c2cn3c(O)c4ncn(COC(CO)CO)c4nc3n2)cc1 | 814 | 0.031 (≈ 0.0152 µg/mL) | 0.008 (≈ 0.00393 µg/mL) | 19 (≈ 9.34 µg/mL) | 0.781 (≈ 0.384 µg/mL) | 0.781 (≈ 0.384 µg/mL) | 0.417 (≈ 0.205 µg/mL) | 0.156 (≈ 0.0767 µg/mL) | –
2 | O=C(Nc1ccc(-c2cn3c(O)c4ncn(COCCO)c4nc3n2)cc1)Oc1ccccc1 | 869 | 0.834 (≈ 0.384 µg/mL) | 1.1 (≈ 0.506 µg/mL) | 174 (≈ 80.1 µg/mL) | 0.834 (≈ 0.384 µg/mL) | 1.4 (≈ 0.645 µg/mL) | 2.5 (≈ 1.15 µg/mL) | 1.4 (≈ 0.645 µg/mL) | –
3 | CC(=O)Nc1ccc(-c2cn3c(O)c4ncn(COCCO)c4nc3n2)cc1 | 126 | 5 (≈ 1.91 µg/mL) | 6.7 (≈ 2.56 µg/mL) | 25 (≈ 9.56 µg/mL) | 25 (≈ 9.56 µg/mL) | 25 (≈ 9.56 µg/mL) | 8.4 (≈ 3.21 µg/mL) | 25 (≈ 9.56 µg/mL) | –
4 | CC(C)C(=O)Oc1ccc(-c2cn3c(O)c4ncn(COCCO)c4nc3n2)cc1 | 972 | 0.311 (≈ 0.128 µg/mL) | 0.56 (≈ 0.23 µg/mL) | 583 (≈ 240 µg/mL) | 0.187 (≈ 0.0769 µg/mL) | 0.933 (≈ 0.384 µg/mL) | 0.622 (≈ 0.256 µg/mL) | 0.933 (≈ 0.384 µg/mL) | –
5 | CC(C)C(=O)Nc1ccc(-c2cn3c(O)c4ncn(COCCO)c4nc3n2)cc1 | 975 | 4.7 (≈ 1.93 µg/mL) | 2.8 (≈ 1.15 µg/mL) | 780 (≈ 320 µg/mL) | 4.7 (≈ 1.93 µg/mL) | 4.7 (≈ 1.93 µg/mL) | 4.4 (≈ 1.81 µg/mL) | 4.7 (≈ 1.93 µg/mL) | –
6 | OCC(CO)OCn1cnc2c(O)n3cc(-c4ccc(O)cc4)nc3nc21 | 1080 | 0.041 (≈ 0.0152 µg/mL) | 0.041 (≈ 0.0152 µg/mL) | 69 (≈ 25.6 µg/mL) | 0.207 (≈ 0.0769 µg/mL) | 0.207 (≈ 0.0769 µg/mL) | 0.96 (≈ 0.356 µg/mL) | 0.207 (≈ 0.0769 µg/mL) | –
7 | CC(C)C(=O)Oc1ccc(-c2cn3c(O)c4ncn(COC(CO)CO)c4nc3n2)cc1 | 906 | 0.035 (≈ 0.0155 µg/mL) | 0.116 (≈ 0.0512 µg/mL) | 22 (≈ 9.71 µg/mL) | 0.174 (≈ 0.0768 µg/mL) | 0.87 (≈ 0.384 µg/mL) | 0.116 (≈ 0.0512 µg/mL) | 0.174 (≈ 0.0768 µg/mL) | –
8 | O=C(Oc1ccccc1)Oc1ccc(-c2cn3c(O)c4ncn(COCCO)c4nc3n2)cc1 | 867 | 0.166 (≈ 0.0766 µg/mL) | 0.832 (≈ 0.384 µg/mL) | 694 (≈ 320 µg/mL) | 0.166 (≈ 0.0766 µg/mL) | 0.832 (≈ 0.384 µg/mL) | 0.83 (≈ 0.383 µg/mL) | 0.832 (≈ 0.384 µg/mL) | –
9 | OCCOCn1cnc2c(O)n3cc(-c4ccc(O)cc4)nc3nc21 | 703 | 0.225 (≈ 0.0768 µg/mL) | 0.675 (≈ 0.23 µg/mL) | 234 (≈ 79.9 µg/mL) | 0.225 (≈ 0.0768 µg/mL) | 0.375 (≈ 0.128 µg/mL) | 0.675 (≈ 0.23 µg/mL) | 0.225 (≈ 0.0768 µg/mL) | –
10 | CC(=O)Oc1ccc(-c2cn3c(O)c4ncn(COC(CO)CO)c4nc3n2)cc1 | 968 | 0.062 (≈ 0.0256 µg/mL) | 0.049 (≈ 0.0203 µg/mL) | 23 (≈ 9.51 µg/mL) | 0.186 (≈ 0.0769 µg/mL) | 0.186 (≈ 0.0769 µg/mL) | 97 (≈ 40.1 µg/mL) | 0.186 (≈ 0.0769 µg/mL) | –
11 | NC(=O)Nc1ccc(-c2cn3c(O)c4ncn(COCCO)c4nc3n2)cc1 | 209 | 5 (≈ 1.92 µg/mL) | 15 (≈ 5.75 µg/mL) | 126 (≈ 48.3 µg/mL) | 5 (≈ 1.92 µg/mL) | 8.3 (≈ 3.18 µg/mL) | 15 (≈ 5.75 µg/mL) | 8.3 (≈ 3.18 µg/mL) | –
12 | CC(=O)Oc1ccc(-c2cn3c(O)c4ncn(COCCO)c4nc3n2)cc1 | 1040 | 0.2 (≈ 0.0767 µg/mL) | 0.601 (≈ 0.23 µg/mL) | 626 (≈ 240 µg/mL) | 0.2 (≈ 0.0767 µg/mL) | 0.2 (≈ 0.0767 µg/mL) | – | 0.2 (≈ 0.0767 µg/mL) | 0.601 (≈ 0.23 µg/mL)
13 | Nc1nc2c(ncn2COCCO)c(=O)[nH]1 [ACYCLOVIR] | 1780 | 0.341 (≈ 0.0768 µg/mL) | 0.341 (≈ 0.0768 µg/mL) | 249 (≈ 56.1 µg/mL) | 0.341 (≈ 0.0768 µg/mL) | 1 (≈ 0.225 µg/mL) | 0.242 (≈ 0.0545 µg/mL) | 1 (≈ 0.225 µg/mL) | –
14 | Nc1nc2c(ncn2COC(CO)CO)c(=O)[nH]1 [GANCICLOVIR] | 392 | 0.045 (≈ 0.0115 µg/mL) | 0.03 (≈ 0.00766 µg/mL) | 7.5 (≈ 1.91 µg/mL) | 0.04 (≈ 0.0102 µg/mL) | 0.1 (≈ 0.0255 µg/mL) | 0.06 (≈ 0.0153 µg/mL) | 0.045 (≈ 0.0115 µg/mL) | –
